In ChEMBL document CHEMBL3822356, “Urotensin II((4-11)) Azasulfuryl Peptides: Synthesis and Biological Activity” (J Med Chem, 2016):
Calls of active or inactive are those of the source. No cut-off for these calls is given here. Where a SMILES comes first, the peptide text is derived from it.

Key:
[1] = biological target: T1, Urotensin-2 receptor (Homo sapiens, UniProt Q9UKP6); assay: Displacement of [125I]-hU2 from human UT2 receptor expressed in CHO cells after 90 mins by gamma counter assay; type: cell-based
T1 sequence (Q9UKP6 whole entry): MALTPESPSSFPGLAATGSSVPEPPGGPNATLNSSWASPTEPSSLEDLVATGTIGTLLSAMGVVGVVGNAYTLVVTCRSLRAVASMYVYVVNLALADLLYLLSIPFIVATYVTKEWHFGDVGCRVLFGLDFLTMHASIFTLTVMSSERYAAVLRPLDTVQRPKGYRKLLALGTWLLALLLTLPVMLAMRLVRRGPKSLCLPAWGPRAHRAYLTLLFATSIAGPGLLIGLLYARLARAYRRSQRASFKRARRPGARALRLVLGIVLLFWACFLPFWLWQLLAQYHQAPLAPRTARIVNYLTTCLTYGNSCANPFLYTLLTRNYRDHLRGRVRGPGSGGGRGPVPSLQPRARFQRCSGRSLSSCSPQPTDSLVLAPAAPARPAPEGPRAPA
In short: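 CHO cells overexpressing human UT receptor incubated with test peptide. Displacement of 125I-hUII from UT measured. At least three independent experiments, each determination in triplicate; mean ± S.E.M.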

[2] = biological target: T2, Urotensin-2 receptor (Rattus norvegicus) (UniProt P49684); assay: Antagonist activity at UT2 receptor in Sprague-Dawley rat thoracic aorta ring assessed as Emax for hU2-induced aortic contractions at 10^-5M relative to KCl; type: tissue-based
T2 sequence (whole entry): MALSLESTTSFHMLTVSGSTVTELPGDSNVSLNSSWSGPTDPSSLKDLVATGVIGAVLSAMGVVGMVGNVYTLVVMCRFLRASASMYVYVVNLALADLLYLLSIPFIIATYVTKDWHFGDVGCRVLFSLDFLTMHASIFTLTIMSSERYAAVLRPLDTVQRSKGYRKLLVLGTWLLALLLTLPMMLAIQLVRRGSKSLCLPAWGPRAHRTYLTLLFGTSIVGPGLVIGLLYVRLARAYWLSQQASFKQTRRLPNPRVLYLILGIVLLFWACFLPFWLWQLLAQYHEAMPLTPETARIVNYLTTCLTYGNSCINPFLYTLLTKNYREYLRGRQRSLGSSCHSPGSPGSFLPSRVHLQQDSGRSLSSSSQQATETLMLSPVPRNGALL
In short: (§1)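 Rat aortic rings pre-exposed to test peptide at 10^-5 M, then given cumulative increasing concentrations (10^-11 to 10^-6 M) of hUII or URP. Contraction measured to give pEC50 and Emax, expressed relative to KCl-induced contraction. Mean ± SEM; unpaired Student's t test against hUII or URP alone.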

[3] = biological target: T3, Urotensin-2 receptor (Homo sapiens) (UniProt Q9UKP6); assay: Displacement of [125I]-hU2 from human UT2 receptor expressed in CHO cells at 10^-5 M after 90 mins by gamma counter assay; type: cell-based
T3 sequence (whole entry): T1 sequence (Q9UKP6 whole entry)

[4] = biological target: T2, Urotensin-2 receptor (Rattus norvegicus); assay: Antagonist activity at UT2 receptor in Sprague-Dawley rat thoracic aorta ring assessed as Emax for URP-induced aortic contractions at 10^-5M relative to KCl; type: tissue-based; in short: as §1
[5] = biological target: T2, Urotensin-2 receptor (Rattus norvegicus); assay: Partial agonist activity at UT2 receptor in Sprague-Dawley rat thoracic aorta ring assessed as induction of aortic contractions at 10 to 100 uM relative to KCl; type: tissue-based
In short: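 Peptides applied alone to rat aortic rings to test for induced contraction. Response expressed as percent of KCl-induced contraction.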

Row | SMILES | IC50 [1] | Emax [2] | inhibition [3] | Emax [4] | Efficacy [5] | Activity [5]
1 | CC(C)[C@H](NC(=O)[C@@H]1CSSC[C@H](NC(=O)[C@@H](N)CC(=O)O)C(=O)N[C@@H](Cc2ccccc2)C(=O)N[C@@H](Cc2c[nH]c3ccccc23)C(=O)NN(CCCCN)S(=O)(=O)N[C@@H](Cc2ccc(O)cc2)C(=O)N1)C(=O)O (HELM PEPTIDE1{D.C.F.W.[NCCCCN(N[*:1])S(=O)(=O)N[C@@H](Cc1ccc(O)cc1)C(=O)[*:2]].C.V}$PEPTIDE1,PEPTIDE1,2:R3-6:R3$$$V2.0) | > 1000 nM | 83% | 40% | 110% | – | inactive
2 | CC(C)[C@H](NC(=O)[C@@H]1CSSC[C@H](NC(=O)[C@@H](N)CC(=O)O)C(=O)N[C@@H](Cc2ccccc2)C(=O)NN(Cc2ccc(-c3ccccc3)cc2)S(=O)(=O)N[C@@H](CCCCN)C(=O)N[C@@H](Cc2ccc(O)cc2)C(=O)N1)C(=O)O | > 1000 nM | 51% | 40% | 69% | 3% | –
3 | CC(C)[C@H](NC(=O)[C@@H]1CSSC[C@H](NC(=O)[C@H](CC(=O)O)NC(=O)[C@@H]2CCCN2C(=O)[C@@H](NC(=O)[C@@H](N)CCC(=O)O)[C@@H](C)O)C(=O)N[C@@H](Cc2ccccc2)C(=O)N[C@@H](Cc2c[nH]c3ccccc23)C(=O)N[C@@H](CCCCN)C(=O)N[C@@H](Cc2ccc(O)cc2)C(=O)N1)C(=O)O | – | – | – | – | – | Active
4 | CC(C)[C@H](NC(=O)[C@@H]1CSSC[C@H](NC(=O)[C@H](C)N)C(=O)N[C@@H](Cc2ccccc2)C(=O)N[C@@H](Cc2c[nH]c3ccccc23)C(=O)N[C@@H](CCCCN)C(=O)N[C@@H](Cc2ccc(O)cc2)C(=O)N1)C(=O)O | – | – | – | – | – | Active
5 | CC(C)[C@H](NC(=O)[C@@H]1CSSC[C@H](NC(=O)[C@@H](N)CC(=O)O)C(=O)N[C@@H](Cc2ccccc2)C(=O)N[C@@H](Cc2c[nH]c3ccccc23)C(=O)NN(CCCCN(C)C)S(=O)(=O)N[C@@H](Cc2ccc(O)cc2)C(=O)N1)C(=O)O (HELM PEPTIDE1{D.C.F.W.[CN(C)CCCCN(N[*:1])S(=O)(=O)N[C@@H](Cc1ccc(O)cc1)C(=O)[*:2]].C.V}$PEPTIDE1,PEPTIDE1,2:R3-6:R3$$$V2.0) | > 1000 nM | 83% | 40% | 110% | – | inactive

Continued, in another order:

Row | IC50 [1] | Emax [2] | inhibition [3] | Emax [4] | Efficacy [5] | SMILES | Activity [5]
6 | > 1000 nM | 87% | 40% | 101% | 3% | CC(C)[C@H](NC(=O)[C@@H]1CSSC[C@H](NC(=O)[C@@H](N)CC(=O)O)C(=O)N[C@@H](Cc2ccccc2)C(=O)NN(Cc2ccccc2)S(=O)(=O)N[C@@H](CCCCN)C(=O)N[C@@H](Cc2ccc(O)cc2)C(=O)N1)C(=O)O (HELM PEPTIDE1{D.C.F.[NCCCC[C@H](NS(=O)(=O)N(Cc1ccccc1)N[*:1])C(=O)[*:2]].Y.C.V}$PEPTIDE1,PEPTIDE1,2:R3-6:R3$$$V2.0) | –
7 | > 1000 nM | 65% | 40% | 105% | 3% | CC(C)[C@H](NC(=O)[C@@H]1CSSC[C@H](NC(=O)[C@@H](N)CC(=O)O)C(=O)N[C@@H](Cc2ccccc2)C(=O)NN(Cc2ccc3ccccc3c2)S(=O)(=O)N[C@@H](CCCCN)C(=O)N[C@@H](Cc2ccc(O)cc2)C(=O)N1)C(=O)O | –
8 | > 1000 nM | 29% | 40% | 38% | 3% | CC(C)[C@H](NC(=O)[C@@H]1CSSC[C@H](NC(=O)[C@@H](N)CC(=O)O)C(=O)N[C@@H](Cc2ccccc2)C(=O)NN(Cc2cccc3ccccc23)S(=O)(=O)N[C@@H](CCCCN)C(=O)N[C@@H](Cc2ccc(O)cc2)C(=O)N1)C(=O)O | –
